We go through two molecules from ChEMBL document CHEMBL1154352, “Toll-like receptor 7 selective synthetic oligoribonucleotide agonists: synthesis and structure-activity relationship studies” (J Med Chem, 2009).

Active and inactive are the calls of the source. The rule behind the calls is not given here.

Data set [1] has as its system Splenocyte. Kind of data set: Immunomodulatory activity in C57BL/6 mouse splenocytes bearing TLR7 receptor assessed as IL12 release at 100 ug/ml after 24 hrs by ELISA. Format: functional, cell-based. In outline: (§1)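 C57BL/6 splenocytes in RPMI 1640 with 10% FBS, penicillin/streptomycin, 2 mM L-glutamine, plated at 5 × 10^6 cells/mL; compounds in PBS added, 37 °C for 24 h. Supernatant IL-12 and IL-6 by ELISA; representative of three independent experiments.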
A general note: In an ELISA, binding on a coated surface is turned into a signal by an enzyme label.

The target of data set [2] is T1, Toll-like receptor 9 (Mus musculus) (UniProt Q9EQU3).
T1 sequence (whole entry): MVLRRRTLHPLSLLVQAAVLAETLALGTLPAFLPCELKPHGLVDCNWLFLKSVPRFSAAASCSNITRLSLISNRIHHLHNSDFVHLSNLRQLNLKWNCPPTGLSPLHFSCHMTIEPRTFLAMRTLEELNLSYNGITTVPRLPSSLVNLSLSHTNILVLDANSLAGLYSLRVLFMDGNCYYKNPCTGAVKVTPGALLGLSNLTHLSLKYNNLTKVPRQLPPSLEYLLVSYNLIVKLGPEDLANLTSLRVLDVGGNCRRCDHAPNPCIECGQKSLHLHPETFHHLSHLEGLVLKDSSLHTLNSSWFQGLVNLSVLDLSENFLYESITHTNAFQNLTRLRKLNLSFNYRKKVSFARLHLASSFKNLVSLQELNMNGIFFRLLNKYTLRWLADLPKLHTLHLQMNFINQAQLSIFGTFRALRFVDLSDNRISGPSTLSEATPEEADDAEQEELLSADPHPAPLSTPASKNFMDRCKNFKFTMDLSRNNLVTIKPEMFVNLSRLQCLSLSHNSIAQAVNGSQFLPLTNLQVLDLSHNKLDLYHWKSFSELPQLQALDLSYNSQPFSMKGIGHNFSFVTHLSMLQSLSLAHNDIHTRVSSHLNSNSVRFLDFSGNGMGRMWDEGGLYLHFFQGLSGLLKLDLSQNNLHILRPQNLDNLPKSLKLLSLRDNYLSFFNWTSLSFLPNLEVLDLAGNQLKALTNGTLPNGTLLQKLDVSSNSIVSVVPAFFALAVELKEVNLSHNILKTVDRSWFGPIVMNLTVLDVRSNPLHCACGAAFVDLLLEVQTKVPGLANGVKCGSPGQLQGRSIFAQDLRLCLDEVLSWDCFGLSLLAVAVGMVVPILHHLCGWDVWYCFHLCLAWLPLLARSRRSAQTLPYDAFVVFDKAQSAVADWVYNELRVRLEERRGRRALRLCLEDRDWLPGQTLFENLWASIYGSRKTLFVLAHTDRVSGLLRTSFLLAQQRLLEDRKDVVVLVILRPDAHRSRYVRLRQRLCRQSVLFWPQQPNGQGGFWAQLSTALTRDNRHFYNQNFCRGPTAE
Kind of data set: Activation of mouse TLR9 expressed in HEK293 assessed as induction of NF-kappaB activity reporter gene assay. Type of data set: cell-based. For orientation: A reporter such as luciferase makes a cellular process visible.

The nature of data set [3]: Metabolic stability in human serum assessed as full length product remaining after 10 mins by HPLC. Type of data set: ADME, cell-free. The conditions noted are these: read-out: Stability. In outline: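 About 0.5 A260 units compound in 1% human serum in PBS, 37 °C; aliquot taken at 10 min, analysed by anion-exchange HPLC for percent intact full-length product.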
Data set [4] has as its system Splenocyte. Kind of data set: Immunomodulatory activity in C57BL/6 mouse splenocytes bearing TLR7 receptor assessed as IL6 release at 100 ug/ml after 24 hrs by ELISA. Type of data set: functional, cell-based. In outline:
as §1

For data set [5], the system named is PBMC. Kind of data set: Immunomodulatory activity in human PBMC assessed as induction of TNFalpha at 100 ug/ml after 24 hrs. Format: functional, cell-based. In outline: (§2)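 Human PBMCs plated at 5 × 10^6 cells/mL; compounds dissolved in PBS added at various concentrations, 37 °C for 24 h. Supernatant cytokines/chemokines quantified with human Luminex multiplex kit.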

The test system of data set [6] is PBMC. Kind of data set: Immunomodulatory activity in human PBMC assessed as induction of IFN-alpha at 100 ug/ml after 24 hrs.
Data set [7] concerns the target T2, Toll-like receptor 8 (Homo sapiens) (UniProt Q9NR97).
T2 sequence (whole entry): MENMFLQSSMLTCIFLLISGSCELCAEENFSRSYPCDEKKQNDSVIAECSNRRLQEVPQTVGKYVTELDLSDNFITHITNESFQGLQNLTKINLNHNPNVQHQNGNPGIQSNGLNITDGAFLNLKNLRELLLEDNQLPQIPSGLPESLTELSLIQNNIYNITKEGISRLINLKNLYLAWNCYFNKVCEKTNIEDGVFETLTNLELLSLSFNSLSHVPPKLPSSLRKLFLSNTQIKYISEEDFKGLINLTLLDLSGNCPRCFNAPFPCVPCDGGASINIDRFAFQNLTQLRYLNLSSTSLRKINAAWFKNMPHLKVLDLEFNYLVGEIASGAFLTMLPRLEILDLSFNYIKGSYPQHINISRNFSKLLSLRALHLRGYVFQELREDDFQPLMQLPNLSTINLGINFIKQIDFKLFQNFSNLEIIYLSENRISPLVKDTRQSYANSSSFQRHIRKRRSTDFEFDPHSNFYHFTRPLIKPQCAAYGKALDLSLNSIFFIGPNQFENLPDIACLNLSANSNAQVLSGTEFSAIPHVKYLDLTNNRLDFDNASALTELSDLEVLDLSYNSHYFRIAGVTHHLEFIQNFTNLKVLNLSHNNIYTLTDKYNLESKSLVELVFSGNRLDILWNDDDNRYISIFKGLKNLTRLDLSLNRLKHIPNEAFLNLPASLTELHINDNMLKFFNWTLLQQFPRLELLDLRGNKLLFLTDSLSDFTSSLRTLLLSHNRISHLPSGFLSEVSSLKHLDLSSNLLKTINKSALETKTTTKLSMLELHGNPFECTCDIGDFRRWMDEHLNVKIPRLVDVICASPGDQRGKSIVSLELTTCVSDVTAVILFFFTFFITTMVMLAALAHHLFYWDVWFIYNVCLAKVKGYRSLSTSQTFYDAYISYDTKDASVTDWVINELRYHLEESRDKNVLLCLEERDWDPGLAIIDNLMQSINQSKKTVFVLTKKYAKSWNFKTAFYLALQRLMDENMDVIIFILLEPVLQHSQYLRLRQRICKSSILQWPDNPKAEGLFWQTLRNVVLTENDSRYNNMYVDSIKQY
Kind of data set: Activation of human TLR8 expressed in HEK293XL assessed as fold induction of NF-kappaB activity at 50 ug/ml after 18 hrs by reporter gene assay relative to control. Summed up:
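HEK293 cells stably expressing human TLR7 or TLR8, transiently transfected with SEAP reporter plasmid; medium replaced, SIMRA compounds added, 18 h incubation. Supernatant SEAP measured by QuantiBlue; expressed as fold increase in NF-κB activity over PBS control. Tabulated data at 50 μg/mL, representative of three independent experiments.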

In data set [8] the test system is PBMC. Kind of data set: Immunomodulatory activity in human PBMC assessed as induction of IL12 at 100 ug/ml after 24 hrs. Type of data set: functional, cell-based. Summed up: as §2
Data set [9] addresses Toll-like receptor 3 (Homo sapiens) (UniProt O15455). Kind of data set: Activation of human TLR3 expressed in HEK293 assessed as induction of NF-kappaB activity reporter gene assay. Type of data set: cell-based.

Chain of Toll-like receptor 3 (Homo sapiens) (O15455 whole entry): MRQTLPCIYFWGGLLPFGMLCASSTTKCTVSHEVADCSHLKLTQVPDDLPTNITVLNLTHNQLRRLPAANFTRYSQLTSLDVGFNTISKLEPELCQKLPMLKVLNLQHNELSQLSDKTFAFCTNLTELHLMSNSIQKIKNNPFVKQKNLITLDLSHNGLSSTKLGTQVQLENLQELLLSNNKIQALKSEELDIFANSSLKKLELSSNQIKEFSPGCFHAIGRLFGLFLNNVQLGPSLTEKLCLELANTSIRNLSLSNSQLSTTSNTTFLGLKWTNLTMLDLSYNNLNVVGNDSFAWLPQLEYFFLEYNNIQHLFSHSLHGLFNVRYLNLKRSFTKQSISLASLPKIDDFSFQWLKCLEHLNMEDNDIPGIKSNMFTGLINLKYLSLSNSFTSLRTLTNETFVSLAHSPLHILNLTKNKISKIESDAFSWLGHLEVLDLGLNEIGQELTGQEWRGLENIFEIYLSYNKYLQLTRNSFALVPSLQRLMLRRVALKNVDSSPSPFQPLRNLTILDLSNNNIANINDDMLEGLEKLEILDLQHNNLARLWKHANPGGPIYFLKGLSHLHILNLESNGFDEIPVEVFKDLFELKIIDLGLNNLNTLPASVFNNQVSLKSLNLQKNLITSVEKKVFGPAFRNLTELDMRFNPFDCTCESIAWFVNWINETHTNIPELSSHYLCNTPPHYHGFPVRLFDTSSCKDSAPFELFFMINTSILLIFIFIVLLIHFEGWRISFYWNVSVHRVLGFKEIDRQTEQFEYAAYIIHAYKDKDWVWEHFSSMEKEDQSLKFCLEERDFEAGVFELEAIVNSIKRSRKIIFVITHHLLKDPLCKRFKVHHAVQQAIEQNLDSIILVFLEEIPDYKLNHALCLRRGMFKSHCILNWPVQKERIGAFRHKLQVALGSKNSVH

Regarding `Nc1ccn([C@@H]2O[C@H](COP(=O)(S)O[C@H]3[C@@H](O)[C@H](n4ccc5c(=O)[nH]c(N)nc54)O[C@@H]3CO[C@H]3[C@@H](O)[C@H](n4cnc5c(N)ncnc54)O[C@@H]3COP(=O)(S)O[C@H]3[C@@H](O)[C@H](n4ccc5c(=O)[nH]c(N)nc54)O[C@@H]3COP(=O)(S)O[C@H]3[C@@H](O)[C@H](n4ccc(=O)[nH]c4=O)O[C@@H]3COP(=O)(S)O[C@H]3[C@@H](O)[C@H](n4ccc(N)nc4=O)O[C@@H]3COP(=O)(S)O[C@H]3[C@@H](O)[C@H](n4ccc5c(=O)[nH]c(N)nc54)O[C@@H]3COP(=O)(S)O[C@H]3[C@@H](O)[C@H](n4ccc(=O)[nH]c4=O)O[C@@H]3COP(=O)(S)O[C@H]3[C@@H](O)[C@H](n4ccc(=O)[nH]c4=O)O[C@@H]3CO)[C@@H](OP(=O)(S)OC[C@H]3O[C@@H](n4ccc(=O)[nH]c4=O)[C@H](O)[C@@H]3OP(=O)(S)OC[C@H]3O[C@@H](n4ccc(=O)[nH]c4=O)[C@H](O)[C@@H]3OP(=O)(S)OCC(O)COP(=O)(S)O[C@H]3[C@@H](O)[C@H](n4ccc(=O)[nH]c4=O)O[C@@H]3COP(=O)(S)O[C@H]3[C@@H](O)[C@H](n4ccc(=O)[nH]c4=O)O[C@@H]3COP(=O)(S)O[C@H]3[C@@H](O)[C@H](n4ccc(N)nc4=O)O[C@@H]3COP(=O)(S)O[C@H]3[C@@H](O)[C@H](n4ccc5c(=O)[nH]c(N)nc54)O[C@@H]3CO[C@H]3[C@@H](O)[C@H](n4cnc5c(N)ncnc54)O[C@@H]3COP(=O)(S)O[C@H]3[C@@H](O)[C@H](n4ccc5c(=O)[nH]c(N)nc54)O[C@@H]3COP(=O)(S)O[C@H]3[C@@H](O)[C@H](n4ccc(=O)[nH]c4=O)O[C@@H]3COP(=O)(S)O[C@H]3[C@@H](O)[C@H](n4ccc(N)nc4=O)O[C@@H]3COP(=O)(S)O[C@H]3[C@@H](O)[C@H](n4ccc5c(=O)[nH]c(N)nc54)O[C@@H]3COP(=O)(S)O[C@H]3[C@@H](O)[C@H](n4ccc(=O)[nH]c4=O)O[C@@H]3COP(=O)(S)O[C@H]3[C@@H](O)[C@H](n4ccc(=O)[nH]c4=O)O[C@@H]3CO)[C@H]2O)c(=O)n1` (stereo partly drawn), the outcome with Splenocyte [1] and with Splenocyte [4] was Active. The outcome in [2] and in data set [9] was inactive. For the same molecule, the remaining at 10 min in data set [3] was 83%. Besides, the Activity is 415 pg/mL with PBMC [5] and 1370 pg/mL in the data set with PBMC [8]. The IFN-alpha in the data set with PBMC [6] came out at 145 pg/mL. Also, in data set [7], the fold change (FC) came to 0.4.
On to `Nc1ccn([C@@H]2O[C@H](CO)[C@@H](OP(=O)(S)OC[C@H]3O[C@@H](n4ccc(=O)[nH]c4=O)[C@H](O)[C@@H]3OP(=O)(S)OC[C@H]3O[C@@H](n4ccc(=O)[nH]c4=O)[C@H](O)[C@@H]3OP(=O)(S)OC[C@H]3O[C@@H](n4ccc5c(=O)[nH]c(N)nc54)[C@H](O)[C@@H]3OP(=O)(S)OC[C@H]3O[C@@H](n4ccc(=O)[nH]c4=O)[C@H](O)[C@@H]3OP(=O)(S)OC[C@H]3O[C@@H](n4ccc5c(=O)[nH]c(N)nc54)[C@H](O)[C@@H]3OP(=O)(S)OC[C@H]3O[C@@H](n4cnc5c(N)ncnc54)[C@H](O)[C@@H]3OP(=O)(S)OC[C@H]3O[C@@H](n4ccc5c(=O)[nH]c(N)nc54)[C@H](O)[C@@H]3OP(=O)(S)OC[C@H]3O[C@@H](n4ccc(N)nc4=O)[C@H](O)[C@@H]3OP(=O)(S)OC[C@H]3O[C@@H](n4ccc(=O)[nH]c4=O)[C@H](O)[C@@H]3OP(=O)(S)OC[C@H]3O[C@@H](n4ccc(=O)[nH]c4=O)[C@H](O)[C@@H]3OP(=O)(S)OCC(O)COP(=O)(S)O[C@H]3[C@@H](O)[C@H](n4ccc(=O)[nH]c4=O)O[C@@H]3COP(=O)(S)O[C@H]3[C@@H](O)[C@H](n4ccc(=O)[nH]c4=O)O[C@@H]3COP(=O)(S)O[C@H]3[C@@H](O)[C@H](n4ccc(N)nc4=O)O[C@@H]3COP(=O)(S)O[C@H]3[C@@H](O)[C@H](n4ccc5c(=O)[nH]c(N)nc54)O[C@@H]3COP(=O)(S)O[C@H]3[C@@H](O)[C@H](n4cnc5c(N)ncnc54)O[C@@H]3COP(=O)(S)O[C@H]3[C@@H](O)[C@H](n4ccc5c(=O)[nH]c(N)nc54)O[C@@H]3COP(=O)(S)O[C@H]3[C@@H](O)[C@H](n4ccc(=O)[nH]c4=O)O[C@@H]3COP(=O)(S)O[C@H]3[C@@H](O)[C@H](n4ccc5c(=O)[nH]c(N)nc54)O[C@@H]3COP(=O)(S)O[C@H]3[C@@H](O)[C@H](n4ccc(=O)[nH]c4=O)O[C@@H]3COP(=O)(S)O[C@H]3[C@@H](O)[C@H](n4ccc(=O)[nH]c4=O)O[C@@H]3COP(=O)(S)O[C@H]3[C@@H](O)[C@H](n4ccc(N)nc4=O)O[C@@H]3CO)[C@H]2O)c(=O)n1` (stereo partly drawn), for which the outcome in the data set with Splenocyte [1] and with Splenocyte [4] was Active. The result in data set [2] and in data set [9] was inactive. In [3], the remaining at 10 min worked out at 85%. For the same molecule, the figures for the Activity in the data set on PBMC [5] and in the data set on PBMC [8] were 403 pg/mL and 1020 pg/mL, respectively. For the same molecule, in the data set on PBMC [6], the IFN-alpha was determined as 138 pg/mL. Besides, the fold change (FC) in data set [7] is 1.5.
